Hit rate of the full screen: of about 300,000 compounds, about 1,200 (0.4%) were called active. The sample holds actives, similar compounds and a random draw of the others, so the mix is not that of the screen.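 How the source made its calls: active means B-score over 3 SD under the library average, no early fluorescence shift, positive overall ratio signal; inactive means the rest.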

Short transient receptor potential channel 4 (Mus musculus), sequence (Q9QUQ5 whole entry, looked up): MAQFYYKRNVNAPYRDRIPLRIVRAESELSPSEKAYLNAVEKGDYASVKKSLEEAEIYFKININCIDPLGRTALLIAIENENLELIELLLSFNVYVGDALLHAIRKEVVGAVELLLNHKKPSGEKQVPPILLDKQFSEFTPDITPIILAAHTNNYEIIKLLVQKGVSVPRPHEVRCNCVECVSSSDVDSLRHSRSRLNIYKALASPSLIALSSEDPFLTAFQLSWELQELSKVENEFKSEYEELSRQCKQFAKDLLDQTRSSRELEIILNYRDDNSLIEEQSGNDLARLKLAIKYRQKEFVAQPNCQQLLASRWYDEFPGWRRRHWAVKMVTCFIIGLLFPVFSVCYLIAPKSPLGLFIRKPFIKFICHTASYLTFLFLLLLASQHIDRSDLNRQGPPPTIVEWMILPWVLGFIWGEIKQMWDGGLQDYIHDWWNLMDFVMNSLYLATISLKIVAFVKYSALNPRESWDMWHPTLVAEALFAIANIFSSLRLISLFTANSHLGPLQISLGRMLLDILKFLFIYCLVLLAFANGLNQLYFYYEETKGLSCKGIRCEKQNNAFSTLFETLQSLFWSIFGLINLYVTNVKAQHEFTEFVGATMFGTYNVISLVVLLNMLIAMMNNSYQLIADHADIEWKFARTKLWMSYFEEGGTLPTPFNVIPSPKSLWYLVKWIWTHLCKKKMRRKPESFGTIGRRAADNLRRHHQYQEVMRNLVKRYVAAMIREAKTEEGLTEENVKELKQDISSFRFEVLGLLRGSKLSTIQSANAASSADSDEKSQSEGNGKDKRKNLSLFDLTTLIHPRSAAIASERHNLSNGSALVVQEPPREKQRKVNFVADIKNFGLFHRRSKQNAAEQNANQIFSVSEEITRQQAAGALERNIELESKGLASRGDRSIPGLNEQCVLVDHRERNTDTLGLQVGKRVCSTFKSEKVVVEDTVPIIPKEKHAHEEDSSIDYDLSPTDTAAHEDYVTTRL

The assay addresses Short transient receptor potential channel 4 (Mus musculus) (UniProt Q9QUQ5). The assay is described as follows: blockers of DAMGO-evoked TRPC4 calcium flux – Fluo4 calcium, HEK293 TRPC4beta/mu-opioid cells, primary screen (AID 2247). Particulars: at 10 µM; active compounds read low. The method in brief: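 Assay system: TRPC4beta/mu-opioid receptor HEK293 cell line; compound dosing: single concentration per test compound; detection: Fluo4 Ca2+ flux fluorescence; evaluation: per-well B score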
`COc1ccc(C(=O)NC2CC(C)(C)Cc3c2cnn3-c2ccccc2)c(OC)c1` (stereo not given): the B-score entry is “inactive”. With `Cc1nn(-c2ccccc2)c(=O)c2noc(C)c12`, the B-score result was “inactive”. Then `C=C(C)COc1ccc(-c2n[nH]c(C)c2-c2ccccc2)c(O)c1`, with “inactive”; and `Cc1ccc(CNC(=O)C(=O)c2cn(CC(=O)N3CCCC3)c3ccccc23)cc1`, with “inactive”. Consider `COc1cc(CNC2CCCC2)c(Br)cc1OCc1ccccc1`, for which the B-score is -6 (active). Under `NC1=NC[C@@H](Cc2ccc(O)cc2)N1CC1CCCCC1` stands “inactive”.

For the molecule `CCN(CC)C(=O)Cn1cc(S(=O)(=O)CC(=O)NCc2ccc3c(c2)OCO3)c2ccccc21`, the B-score result is “inactive”. Under `NC(=O)c1c(NC(=O)CSc2nc(N)cc(=O)[nH]2)sc2c1CCCC2` stands “inactive”; under `CCCCN(Cc1ccccc1)C(=O)C1CCN(Cc2sccc2C)CC1`, -6 (active); under `Cc1onc(-c2c(Cl)cccc2Cl)c1C(=O)c1c[nH]c(C(=O)NC2CC2)c1`, “inactive”. For `COc1ccc(Cc2nc3ccc(C(=O)NCC4CCOCC4)cc3o2)cc1OC`, the B-score result is “inactive”. On to `Cc1cc(C)c2cc(CN(Cc3nnnn3Cc3ccc(F)cc3)C3CCCC3)c(=O)[nH]c2c1`, for which the B-score entry is “inactive”. On to `Fc1ccccc1COc1ccccc1CNCc1ccncc1`, for which the B-score is -7 (active). For the molecule `Nc1ccc(C(=O)N2CCN(S(=O)(=O)c3ccc(Cl)cc3)CC2)cc1[N+](=O)[O-]`, the B-score entry was “inactive”. Under `CCC(C)OC(=O)C(C)Oc1ccc(-c2ccccc2)cc1` (stereo not given) stands “inactive”; under `O=[N+]([O-])c1cccc(Nc2c3ccccc3nc3ccccc23)c1`, -7 (active). For the molecule `COc1cc(-c2nnc(NC(=O)C3=COCCO3)o2)cc(OC)c1OC`, the B-score entry was “inactive”. For `Cc1ccnc(N2CCN(C(=O)CSc3nc4ccccc4nc3N3CCCCC3)CC2)c1`, the B-score result was “inactive”. With `CCC1CCCCN1S(=O)(=O)Cc1ccccc1Cl` (stereo not given), the B-score entry is “inactive”. Turning to `CN1CCNC(=O)C1CC(=O)N1CC=C(c2ccc(F)cc2)CC1` (stereo not given), the B-score entry is “inactive”. Then `COc1ccc(N(CC(=O)Nc2cc(OC)cc(OC)c2)S(=O)(=O)c2c(C)n[nH]c2C)cc1`, with “inactive”; and `COc1ccc(Nc2cc(Sc3ccc(OC)cc3)ncn2)cc1`, with “inactive”. For the molecule `Cc1c(CN2CCC(n3nccc3NC(=O)CCc3ccccc3)CC2)cnn1C`, the B-score was -7 (active). Then `Cc1cc(C)c(S(=O)(=O)NCC(c2ccc3c(c2)OCO3)N2CCOCC2)c(C)c1` (stereo not given), with “inactive”; and `N=c1c2c3c(sc2ncn1N)CCCC3`, with “inactive”.

On to `CCCC(=O)C1CCN(Cc2ccccc2)CC1`, for which the B-score entry is “inactive”. As to `O=C(O)c1n[nH]nc1-c1ccccc1`, the B-score entry is “inactive”.

As to `O=C(COC(=O)c1ccc([N+](=O)[O-])cc1Cl)NC(=O)c1ccccc1`, the B-score result is “inactive”. Take `Cc1nc2c(c(C)nn2-c2ccccc2)c(C)c1C`: the B-score entry was “inactive”. Turning to `O=C(COc1ccccc1Cl)Nc1ccccc1C(=O)NC1CC1`, the B-score entry was “inactive”.

As for `CC(C)(C)NCc1cc(Br)ccc1OC1CCCC1`, the B-score result was “inactive”. Take `CCOc1ccc(C(=O)Nc2ccc(CN3CCOCC3)cc2)cc1Cl`: the B-score result was “inactive”. As to `CCOc1ccc2nc(N3CCCN(C(=O)Nc4ccccc4C)CC3)c(C#N)cc2c1`, the B-score entry was “inactive”.

As for `CC1(C)S[C@@H]2[C@H](NC(=O)COc3ccccc3)C(=O)N2C1C(=O)OCc1ccccc1` (stereo not given in full), the B-score entry is “inactive”. Then `CCCCCCCCCCOC(=O)Cn1c(COc2cccc(OC)c2)[n+](C)c2ccccc21`, with -6 (active).

As to `COn1c(-c2ccc(Cl)cc2Cl)nc2ncccc21`, the B-score entry was “inactive”. Under `O=[N+]([O-])c1ccccc1S(=O)(=O)Nc1cccc2cccnc12` stands “inactive”; under `COc1ccc(C(=O)Nc2ccc(-n3nncc3C(C)(C)C)cc2)cc1`, “inactive”; under `Clc1ccc(COn2c(-c3ccc(Cl)cc3Cl)nc3ncccc32)cc1`, -9 (active). As to `N/C(=N\OC(=O)Nc1ccccc1)c1ccno1`, the B-score entry is “inactive”.

Turning to `Cc1cccc2cc(CN(Cc3ccc4c(c3)OCO4)Cc3nnnn3C3CCCC3)c(=O)[nH]c12`, the B-score result is “inactive”. For `COc1ccc(-c2n[nH]c(C)c2-c2ccccc2OC)c(O)c1`, the B-score was -6 (active). Then `Cc1onc(-c2c(Cl)cccc2Cl)c1C(=O)NNC(=O)c1c(-c2c(Cl)cccc2Cl)noc1C`, with “inactive”.

As to `O=C(CN1CCOc2ccccc21)N1CCC(Cc2ccccc2)CC1`, the B-score result is “inactive”. For `Cc1nn(-c2ccccc2)c2[nH]c(C(F)(F)F)cc(=O)c12`, the B-score is -7 (active). For `O=C(COC(=O)c1ccc(F)cc1)NCCCc1ccccc1`, the B-score result is “inactive”.

On to `O=C(/C=C/NNC(=O)c1cccc(Br)c1)c1ccccc1`, for which the B-score entry was “inactive”. Then `Cc1c(Cl)c([N+](=O)[O-])nn1CC(=O)NCCCN1CCOCC1`, with “inactive”. On to `CCc1ccc(NC(=O)CN2CCC(C(=O)c3ccc(OC)cc3)CC2)cc1`, for which the B-score entry is “inactive”. Regarding `Cc1cc(C(C)(C)C)n2nc(C)c(-c3ccccc3)c2n1`, the B-score entry is “inactive”.

The values above are taken from PubChem BioAssay AID2247 (Johns Hopkins Ion Channel Center, 2010).
